MEKK2mut PB1 HTS – signal of MEK5 binding to mutant human MEKK2 PB1 domain. hit rate 0.35% among 290,000. percent response, % at 10 µM. bead flow cytometry, Alexa488-MEK5 binding to MEKK2 mutant; in the data active means percent response above about 24%, passing the limit was not always enough
MEKK3 PB1 HTS – raises or lowers MEK5 binding to the human MEKK3 PB1 domain; Q99759; AID 1529; binding response (% of control), % at 10 µM; bead-based flow cytometry, Alexa488-MEK5 binding to MEKK3; actives lie on both sides; 0 = blocked by unlabeled MEK5, 100 = vehicle; hit rate 1.4% among 290,000;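 active means binding response more than 3 SD above or below the average of its plate-row segment, actives on both sides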;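 further: Alexa488 bead fluorescence after subtracting the streptavidin-only scavenger bead signal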
Target sequence (Q99759 whole entry, looked up, the tested form may be a part): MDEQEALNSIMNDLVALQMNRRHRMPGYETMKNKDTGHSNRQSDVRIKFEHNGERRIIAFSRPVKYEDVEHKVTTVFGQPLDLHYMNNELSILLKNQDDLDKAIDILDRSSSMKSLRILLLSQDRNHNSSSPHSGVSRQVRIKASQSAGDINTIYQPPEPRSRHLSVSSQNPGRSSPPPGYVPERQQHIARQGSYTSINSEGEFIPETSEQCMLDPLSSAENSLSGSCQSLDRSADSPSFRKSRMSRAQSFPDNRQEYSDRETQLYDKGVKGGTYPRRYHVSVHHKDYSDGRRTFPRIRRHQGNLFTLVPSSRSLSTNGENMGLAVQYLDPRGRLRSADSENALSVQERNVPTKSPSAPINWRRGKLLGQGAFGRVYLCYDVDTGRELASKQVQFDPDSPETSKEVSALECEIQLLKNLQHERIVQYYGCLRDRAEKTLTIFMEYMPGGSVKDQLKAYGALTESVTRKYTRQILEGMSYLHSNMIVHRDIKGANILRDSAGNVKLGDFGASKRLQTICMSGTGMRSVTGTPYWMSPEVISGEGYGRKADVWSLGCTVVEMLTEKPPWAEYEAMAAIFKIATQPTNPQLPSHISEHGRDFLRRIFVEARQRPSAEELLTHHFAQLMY
MEKK2 WT-MEK5 – raises or lowers MEK5 binding to wildtype human MEKK2 PB1 domain. bead flow cytometry, Alexa488-MEK5 binding to MEKK2 WT; actives lie on both sides. binding response (% of control), % at 10 µM. hit rate 1.1% among 290,000. AID 1531; in the data active means binding response below about 67% or above about 130%
Apaf-1 inh – human Apaf-1 inhibition | reconstituted apoptosome caspase-3 activity, DEVD-Rh110 fluorescence | hit rate 0.71% among 330,000 | inhibition, % at 20 µM | O14727; active means inhibition of at least 40% at 20 µM
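Medium: Hepes buffer, pH 7.5 / System: biochemical Apaf-1 apoptosome reconstitution / Measured by: Rh110 fluorescence, excitation 480 nm, emission 540 nm / Times: compound with Apaf-1, dATP, procaspase-3 30 min, then 50 min reaction, room temperature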
UBC13 inh – inhibitors of human UBC13 polyubiquitin chain formation; hit rate 0.47% among 330,000; inhibition, % at 20 µM; P61088; AID 485273; TR-FRET; in the data active means inhibition above about 45%, passing the limit was not always enough
Apaf-1 inh conf – confirmation of Apaf-1 inhibitors | reconstituted apoptosome, caspase-3 DEVD-Rh110 fluorescence | hit rate 25% among 1,800 | shares compounds with Apaf-1 inh | inhibition, % at 20 µM;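 active means mean inhibition of at least 40% at 20 µM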
Rh110 quench – counter-screen for Apaf-1 inhibitors: fluorescence interference | Rh110 fluorescence interference, quenched caspase reaction | shares compounds with Apaf-1 inh | 1,800 tested, under 10 active | activation (fluorescence interference), % at 20 µM;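 active means signal rise of 40% or more at 20 µM, treated as a fluorescence artifact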
Apaf1 inh interf – shows fluorescence interference in the Apaf-1 inhibitor assay format. AID 588538. 460 tested, under 10 active. IC50, µM. shares compounds with Apaf-1 inh. fluorescence interference counterscreen, Apaf-1 assay format; call rule not given here
Large screens that a line does not name were inactive (follow-up assays come after a bar, where shown); ! = not confirmed by another sample. Compounds with a hit are over-represented: about 2.9% of the library has one in this group of screens.

CC(=O)Nc1c(S(=O)(=O)c2ccccc2)c2nc3ccccc3nc2n1Cc1ccccc1	Apaf-1 inh 60.5 | Apaf-1 inh conf inactive | Rh110 quench inactive
CC1=NN(c2ccccc2)C(=O)/C1=C/C=C/C=C/N(C)C	none
CC(=O)N1CCN(C(=S)NC(=O)C23CC4CC(CC(C4)C2)C3)CC1	Apaf-1 inh 48 | Apaf-1 inh conf inactive | Rh110 quench inactive
S=C(NCc1cccs1)Nc1ccccc1	none
COc1cc(NC(C)CCCN)c2ncccc2c1 (centres undefined)	Apaf-1 inh 92.5 (no result: MEKK2mut PB1 HTS, MEKK3 PB1 HTS, MEKK2 WT-MEK5) | Apaf-1 inh conf inactive | Rh110 quench inactive
Cc1ccc(S(=O)(=O)NCCC(=O)N2CCC(Cc3ccccc3)CC2)cc1	none (no result: MEKK2mut PB1 HTS, MEKK3 PB1 HTS, MEKK2 WT-MEK5)
COc1cccc2c1[C@@H]1CN(CCCCn3c(=O)[nH]c4c(sc5ncc(-c6ccccc6)nc54)c3=O)C[C@@H]1CO2	Apaf-1 inh 48.4 (no result: MEKK2mut PB1 HTS, MEKK3 PB1 HTS, MEKK2 WT-MEK5) | Apaf-1 inh conf inactive | Rh110 quench inactive
CC(C(=O)NC(=O)NC1CCCCC1)N(C)CC(=O)Nc1ccc(F)c(F)c1F (centres undefined)	Apaf-1 inh 46 (no result: MEKK2mut PB1 HTS, MEKK3 PB1 HTS, MEKK2 WT-MEK5) | Apaf-1 inh conf inactive | Rh110 quench inactive
C=CCN1C=C2C(=O)C(C)(OC(=O)CCC(=O)OC)C(=O)C(Br)=C2C=C1c1ccc(OC)cc1 (centres undefined)	MEKK2 WT-MEK5 -3.0, Apaf-1 inh 67.2 | Apaf-1 inh conf 60.7 | Rh110 quench inactive | Apaf1 inh interf inactive
Cc1c(C)n(C)c2ccc(C(=O)NCCCN3CCOCC3)cc12	none
c1ccc(CC2CCN(c3nc4ccccc4n4nnnc34)CC2)cc1	Apaf-1 inh 57.6 | Apaf-1 inh conf inactive | Rh110 quench inactive
CCC(CO)Oc1cc(NCc2cccc(C(F)(F)F)c2)c2ncn(C(C)C)c2c1 (centres undefined)	Apaf-1 inh 40.9 (no result: MEKK2mut PB1 HTS, MEKK3 PB1 HTS, MEKK2 WT-MEK5) | Apaf-1 inh conf inactive | Rh110 quench inactive
O=C(/C=C/c1ccco1)c1ccc(NC(=O)C23CC4CC(CC(C4)C2)C3)cc1	Apaf-1 inh 45 | Apaf-1 inh conf inactive | Rh110 quench inactive
COc1ccc2noc3c2c1C(=O)c1ccccc1-3	Apaf-1 inh 78 (no result: MEKK2mut PB1 HTS, MEKK3 PB1 HTS, MEKK2 WT-MEK5) | Apaf-1 inh conf 44 | Rh110 quench inactive | Apaf1 inh interf 59
COc1ccc(CC(=O)N(Cc2ccccc2)c2ccc(C)cc2)cc1S(=O)(=O)N1CCOCC1	Apaf-1 inh 43 (no result: MEKK2mut PB1 HTS, MEKK3 PB1 HTS, MEKK2 WT-MEK5) | Apaf-1 inh conf 43 | Rh110 quench inactive | Apaf1 inh interf inactive
CCO/C(=C/c1sc2ccc(OC)cc2[n+]1CCCS(=O)(=O)[O-])CC	none
O=C(NCc1ccccn1)[C@H]1C[C@@H]1[C@H](NP(=O)(c1ccccc1)c1ccccc1)c1ccccc1	none
CN(CC(=O)Nc1ccccc1-c1ccccc1)Cc1ccccc1Cl	none
CS(=O)(=O)N1CCN(c2ccccc2NC(=O)c2ccc(-c3ccc(Cl)cc3Cl)o2)CC1	none
COc1cccc2cc(C(=O)N3CC(C)OC(C)C3)c(=O)oc12 (centres undefined)	none
CCN(CC)c1ccc(/C=C2\C(=O)c3ccc(C(=O)O)cc3C2=O)cc1	none (no result: Apaf-1 inh, UBC13 inh)
O=C(Oc1cccccc1=O)c1ccccc1	none
Cc1ccc2nc(Cl)c(C3CC(c4ccco4)=NN3C(=O)CCCC(=O)O)cc2c1 (centres undefined)	none
O=C(Cc1cc(=O)[nH][nH]1)N/N=C/c1cccc(Cl)c1Cl	Apaf-1 inh 48! | Apaf-1 inh conf inactive | Rh110 quench inactive
CC1CCN(S(=O)(=O)c2ccc3c4c2CC(=O)N4CC(C)S3)CC1 (centres undefined)	Apaf-1 inh 94.4 | Apaf-1 inh conf 86.5 | Rh110 quench inactive | Apaf1 inh interf inactive
Nc1ccc2nc3c(c(Cl)c2c1)CCCC3	Apaf-1 inh 63.5 | Apaf-1 inh conf inactive | Rh110 quench inactive
O=C(CN1CCc2cc3c(cc2C1)OCCCO3)Nc1cccc([N+](=O)[O-])c1	Apaf-1 inh 43.3 | Apaf-1 inh conf inactive | Rh110 quench inactive

Screening data from PubChem BioAssay.
